# Assay results taken from ChEMBL document CHEMBL3627705 (Bioorg Med Chem Lett, 2015).
# How the values were obtained:
# [1] = target: T1, Corticotropin-releasing factor receptor 1 (Homo sapiens, UniProt P34998); test: Displacement of [125I]-Tyr0-sauvagine from human CRF1 receptor expressed in HEK293T cells after 2 hrs by scintillation counting; type: cell-based, HEK-293T
# T1 sequence (P34998 whole entry): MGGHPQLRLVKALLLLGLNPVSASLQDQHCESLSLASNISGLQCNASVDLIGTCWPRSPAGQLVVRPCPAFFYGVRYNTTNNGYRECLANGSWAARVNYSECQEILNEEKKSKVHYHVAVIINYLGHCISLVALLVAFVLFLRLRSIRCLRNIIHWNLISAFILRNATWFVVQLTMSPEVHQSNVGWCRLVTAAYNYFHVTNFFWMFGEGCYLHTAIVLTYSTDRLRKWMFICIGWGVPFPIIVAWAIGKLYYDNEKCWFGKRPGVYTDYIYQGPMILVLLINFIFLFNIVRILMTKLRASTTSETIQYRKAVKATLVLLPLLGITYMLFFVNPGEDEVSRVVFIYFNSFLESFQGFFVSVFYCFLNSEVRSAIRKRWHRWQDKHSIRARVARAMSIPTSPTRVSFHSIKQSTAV
# [2] = target: T2, Corticotropin-releasing factor receptor 2 (Homo sapiens) (UniProt Q13324); test: Displacement of [125I]-antisauvagine-30 from human CRF2 receptor expressed in HEK293T cells at 1 uM after 2 hrs by scintillation counting; type: cell-based; conditions: HEK-293T
# T2 sequence (whole entry): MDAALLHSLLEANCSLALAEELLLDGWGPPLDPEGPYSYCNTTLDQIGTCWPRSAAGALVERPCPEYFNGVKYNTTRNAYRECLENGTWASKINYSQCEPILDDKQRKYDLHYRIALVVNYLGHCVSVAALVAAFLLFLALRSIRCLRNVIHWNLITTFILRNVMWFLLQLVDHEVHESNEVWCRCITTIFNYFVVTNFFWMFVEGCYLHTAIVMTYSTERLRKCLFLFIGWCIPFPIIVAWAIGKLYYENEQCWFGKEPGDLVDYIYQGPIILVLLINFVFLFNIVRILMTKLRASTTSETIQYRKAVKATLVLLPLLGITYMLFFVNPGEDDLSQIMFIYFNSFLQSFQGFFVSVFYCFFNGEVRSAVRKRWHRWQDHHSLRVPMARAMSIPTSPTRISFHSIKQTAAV
# How it was run: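 Competition binding at 23 °C on HEK293T cells transfected with human CRF2 receptor. Each ligand tested at 1 μM against the radiotracer [125I]antisauvagine-30. Read-out is mean % displacement of specific radiotracer binding, n = 2.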
# [3] = Lipophilicity, logP of the compound at pH 7.4; type: physicochemical; conditions: buffer
# How it was run: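 Octanol/aqueous buffer shake-flask partition at pH 7.4, done on the 18F-labelled radioligands; mean ± SD of n = 4.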
# Brain = test: Drug uptake in cynomolgus monkey brain assessed as whole-brain time-activity curve by MicroPET imaging analysis; type: ADME, tissue-based, Macaca fascicularis; conditions: in vivo
Structure (SMILES),Ki [1],inhibition [2],other results
CCCCN(CC)c1cc(C)nc2c1NC(=O)CN2c1ccc(C)cc1Cl,4.4 nM,–,–
Cc1cc(N(C)C)c2c(n1)N(c1ccc(C(C)C)cc1Br)CC(=O)N2C/C=C/CF,14.2 nM,–,–
Cc1cc(N(C)C)c2c(n1)N(c1ccc(C(C)C)cc1Br)CC(=O)N2,180 nM,–,–
CCCCN(CC)c1cc(C)nc2c1NC(=O)CN2c1ccc(C(C)(C)C)cc1Br,4.2 nM,-3.8%,–
CCCCN(CC)c1cc(C)nc2c1NC(=O)CN2c1ccc(Cl)cc1Br,2.5 nM,–,–
CCN(CC)c1cc(C)nc2c1N(CCF)C(=O)CN2c1ccc(C(C)C)cc1Br,7.3 nM,–,–
Cc1cc(N(C)C)c2c(n1)N(c1ccc(C(C)C)cc1Br)CC(=O)N2CCCC[17F],–,–,logD [3]: 2.19
CCCCN(CC)c1cc(C)nc2c1NC(=O)CN2c1ccc(Br)cc1Cl,2.7 nM,–,–
CCCN(CCC)c1cc(C)nc2c1NC(=O)CN2c1ccc(C(C)C)cc1Br,3.1 nM,–,–
CCCCN(CC)c1cc(C)nc2c1NC(=O)CN2c1ccc(Br)cc1CC,2.5 nM,2.1%,–
CCN(C)c1cc(C)nc2c1N(CCCCF)C(=O)CN2c1ccc(C(C)C)cc1Br,13.9 nM,–,–
Cc1cc(N(C)C)c2c(n1)N(c1ccc(C(C)C)cc1Br)CC(=O)N2CCCCF,21.6 nM,–,–
CCCCN(CC)c1cc(C)nc2c1NC(=O)CN2c1ccc(Br)cc1Br,1.3 nM,9.4%,–
CCCCN(CC)c1cc(C)nc2c1N(C)C(=O)CN2c1ccc(Br)cc1Br,2.4 nM,–,–
CCCCN(CC)c1cc(C)nc2c1NC(=O)CN2c1ccc(C)cc1C,3.9 nM,6.8%,–
CCCCN(CC)c1cc(C)nc2c1NC(=O)CN2c1ccc(Cl)cc1C,5.4 nM,–,–
CCN(C)c1cc(C)nc2c1N(CCCC[17F])C(=O)CN2c1ccc(C(C)C)cc1Br,–,–,SUV (Brain): <= 1; logD [3]: 2.22
CCN(C)c1cc(C)nc2c1NC(=O)CN2c1ccc(C(C)C)cc1Br,16.4 nM,–,–
Cc1cc(N(C)C)c2c(n1)N(c1ccc(C(C)C)cc1Br)CC(=O)N2CCF,59 nM,–,–
CCCCN(CC)c1cc(C)nc2c1NC(=O)CN2c1ccc(C(C)C)cc1Br,2.4 nM,0.7%,–
CCCCN(CC)c1cc(C)nc2c1NC(=O)CN2c1ccc(Br)cc1C,4.4 nM,5.9%,–
CCCCN(CC)c1cc(C)nc2c1NC(=O)CN2c1ccc(OC)cc1C,4 nM,-2.3%,–
CCCCN(CC)c1cc(C)nc2c1NC(=O)CN2c1ccc(I)cc1C,3.4 nM,–,–
CC[C@H](C)[C@H](NC(=O)[C@@H](NC(=O)[C@H](CC(=O)O)NC(=O)[C@H](CC(C)C)NC(=O)[C@H](CC(C)C)NC(=O)[C@H](CC(C)C)NC(=O)[C@H](CCCN=C(N)N)NC(=O)[C@H](CC(N)=O)NC(=O)[C@H](CC(N)=O)NC(=O)[C@H](C)NC(=O)[C@H](C)NC(=O)[C@H](CCC(N)=O)NC(=O)[C@H](CCC(N)=O)NC(=O)[C@H](CCCCN)NC(=O)[C@H](CCC(=O)O)NC(=O)[C@H](CCCCN)NC(=O)[C@H](CCC(=O)O)NC(=O)[C@H](CCC(N)=O)NC(=O)[C@H](CCCCN)NC(=O)[C@H](CCC(=O)O)NC(=O)[C@@H](NC(=O)[C@H](CCC(=O)O)NC(=O)[C@@H](NC(=O)[C@H](CCSC)NC(=O)[C@H](CCCCN)NC(=O)[C@H](CCCN=C(N)N)NC(=O)[C@H](CC(C)C)NC(=O)[C@H](CC(C)C)NC(=O)[C@H](CCC(=O)O)NC(=O)[C@H](CC(C)C)NC(=O)[C@H](CO)NC(=O)[C@H](CC(C)C)NC(=O)[C@H](CC(=O)O)NC(=O)[C@@H](NC(=O)[C@H](CO)NC(=O)[C@@H](NC(=O)[C@@H]1CCCN1C(=O)[C@@H]1CCCN1C(=O)CNC(=O)[C@@H]1CCC(=O)N1)[C@@H](C)CC)[C@@H](C)CC)[C@@H](C)CC)[C@@H](C)CC)[C@@H](C)O)C(=O)O,–,100%,–
CCCCN(CC)c1cc(C)nc2c1NC(=O)CN2c1ccc(C)cc1Br,4.4 nM,5.5%,–
CCCCN(CC)c1cc(C)nc2c1NC(=O)CN2c1ccc(Cl)cc1Cl,3.4 nM,0.9%,–
CCCN(CCC)c1cc(C)nc2c(-c3cnc(N(C)C)cc3C)c(C)nn12,–,23.8%,–
